Reference: paper PMC6923798 (Bioorganic chemistry, 2018)

Legend:
MOLT-4 = assay: NCI in vitro five dose anticancer assay; type: cell-based, human
U251 = assay: NCI in vitro five dose anticancer assay; type: cell-based, human
SR cell line = assay: NCI in vitro one dose anticancer assay; type: cell-based; conditions: Homo sapiens, 48 h, read-out: % growth inhibition
Method in brief: (§1)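 NCI protocol. Test compound added once at 10−5 M to ~60 human tumour lines from nine subpanels. Incubated 48 h at 37 °C, 5% CO2, 95% air, 100% relative humidity. Endpoint by sulforhodamine B protein staining with spectrophotometric absorbance. Growth of treated cells reported as percent of untreated cells.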

DU-145 = assay: NCI in vitro five dose anticancer assay; type: cell-based, human
HOP-62 = assay: NCI in vitro five dose anticancer assay; type: cell-based, human
SW-620 = assay: NCI in vitro five dose anticancer assay; type: cell-based, human
BT-549 = assay: NCI in vitro five dose anticancer assay; type: cell-based, human
MDA-MB-435 = assay: NCI in vitro five dose anticancer assay; type: cell-based, human
SF-539 = assay: NCI in vitro five dose anticancer assay; type: cell-based, human
MDA-MB-468 = assay: NCI in vitro five dose anticancer assay; type: cell-based, human
UACC-62 = assay: NCI in vitro five dose anticancer assay; type: cell-based, human
T-47D = assay: NCI in vitro five dose anticancer assay; type: cell-based, human; conditions: 48 h
NCI-H23 = assay: NCI in vitro five dose anticancer assay; type: cell-based, human
KG-1a = assay: MTT anti-proliferative assay; type: cell-based, human; conditions: Homo sapiens, KG-1a, 24 h, read-out: IC50 ± SD, KG-1a
HOP-92 = assay: NCI in vitro five dose anticancer assay; type: cell-based, human
IGROV1 = assay: NCI in vitro five dose anticancer assay; type: cell-based, human
CCRF-CEM = assay: NCI in vitro five dose anticancer assay; type: cell-based, human; conditions: 48 h
SNB-75 = assay: NCI in vitro five dose anticancer assay; type: cell-based, human
[1] = tested on: full panel of 58 human tumor cell lines; assay: NCI in vitro five dose anticancer assay, whole panel; type: cell-based; conditions: read-out: GI50 (range over panel)
NCI-H460 = assay: NCI in vitro five dose anticancer assay; type: cell-based, human
MDA-MB231/ATCC = assay: NCI in vitro five dose anticancer assay; type: cell-based, human
RPMI-8226 cell line = assay: NCI in vitro one dose anticancer assay; type: cell-based; conditions: Homo sapiens, RPMI-8226, 48 h, read-out: % growth inhibition
Method in brief: as §1

OVCAR-4 = assay: NCI in vitro five dose anticancer assay; type: cell-based, human
KM12 = assay: NCI in vitro five dose anticancer assay; type: cell-based, human
HS 578T = assay: NCI in vitro five dose anticancer assay; type: cell-based, human; conditions: 48 h
K-562 = assay: MTT anti-proliferative assay; type: cell-based, human; conditions: Homo sapiens, K562, 24 h, read-out: IC50 ± SD, K-562
OVCAR-8 = assay: NCI in vitro five dose anticancer assay; type: cell-based, human
M14 = assay: NCI in vitro five dose anticancer assay; type: cell-based, human
LOX IMVI = assay: NCI in vitro five dose anticancer assay; type: cell-based, human; conditions: 48 h
HT29 = assay: NCI in vitro five dose anticancer assay; type: cell-based, human
PC-3 = assay: NCI in vitro five dose anticancer assay; type: cell-based, human
NCI-H522 = assay: NCI in vitro five dose anticancer assay; type: cell-based, human
NCI-H226 = assay: NCI in vitro five dose anticancer assay; type: cell-based, human
SF-268 = assay: NCI in vitro five dose anticancer assay; type: cell-based, human

COc1ccc(C=CC(=O)c2ccc(NC(=O)CSc3nnc(-c4cc(OC)c(OC)c(OC)c4)o3)cc2)cc1 [Compound 8v, N-(4-(3-(4-Methoxyphenyl)acryloyl)phenyl)-2-((5-(3,4,5-trimethoxy-phenyl)-1,3,4-oxadiazol-2-yl)thio)acetamide]
GI50 (MOLT-4; Homo sapiens, MOLT-4, 48 h): 2.05 µM | TGI (MOLT-4; MOLT-4, Leukemia, five dose, 48 h, SRB): 5.27 µM | GI50 (U251; Homo sapiens, U-251, 48 h): 1.68 µM | TGI (U251; U251, CNS cancer, five dose, 48 h, SRB): 3.18 µM | inhibition at 10 µM (SR cell line): 32.9 to 160% | TGI (DU-145; DU-145, Prostate Cancer, five dose, 48 h, SRB): 3.21 µM | GI50 (DU-145; Homo sapiens, DU-145, 48 h): 1.75 µM | TGI (HOP-62; HOP-62, Non-Small Cell Lung Cancer, five dose, 48 h, SRB): 4.53 µM | GI50 (HOP-62; Homo sapiens, HOP-62, 48 h): 2.13 µM | GI50 (SW-620; Homo sapiens, SW-620, 48 h): 1.86 µM | TGI (SW-620; SW-620, Colon Cancer, five dose, 48 h, SRB): 3.60 µM | TGI (BT-549; BT-549, Breast cancer, five dose, 48 h, SRB): 2.81 µM | GI50 (BT-549; Homo sapiens, BT-549, 48 h): 1.4 µM | GI50 (MDA-MB-435; Homo sapiens, MDA-MB-435, 48 h): 1.7 µM | TGI (MDA-MB-435; MDA-MB-435, Melanoma, five dose, 48 h, SRB): 3.40 µM | GI50 (SF-539; Homo sapiens, SF-539, 48 h): 1.64 µM | TGI (SF-539; SF-539, CNS cancer, five dose, 48 h, SRB): 3.03 µM | GI50 (MDA-MB-468; Homo sapiens, MDA-MB-468, 48 h): 2.1 µM | TGI (MDA-MB-468; MDA-MB-468, Breast cancer, five dose, 48 h, SRB): 5.02 µM | GI50 (UACC-62; Homo sapiens, UACC-62, 48 h): 1.73 µM | TGI (UACC-62; UACC-62, Melanoma, five dose, 48 h, SRB): 3.43 µM | GI50 (T-47D; Homo sapiens, T47D): 2.05 µM | TGI (T-47D; T-47D, Breast cancer, five dose, SRB): 5.08 µM | GI50 (NCI-H23; Homo sapiens, NCI-H23, 48 h): 1.88 µM | TGI (NCI-H23; NCI-H23, Non-Small Cell Lung Cancer, five dose, 48 h, SRB): 3.97 µM | IC50 (KG-1a): 3.45 ± 0.25 µM | TGI (HOP-92; HOP-92, Non-Small Cell Lung Cancer, five dose, 48 h, SRB): 4.23 µM | GI50 (HOP-92; Homo sapiens, HOP-92, 48 h): 1.93 µM | GI50 (IGROV1; Homo sapiens, IGROV-1, 48 h): 1.54 µM | TGI (IGROV1; IGROV1, Ovarian Cancer, five dose, 48 h, SRB): 3.75 µM | GI50 (CCRF-CEM; Homo sapiens): 1.84 µM | TGI (CCRF-CEM; Leukemia, five dose, SRB): 4.56 µM | GI50 (SNB-75; Homo sapiens, SNB-75, 48 h): 1.47 µM | TGI (SNB-75; SNB-75, CNS cancer, five dose, 48 h, SRB): 3.15 µM | GI50 [1]: 0.32 to 11 µM | GI50 (NCI-H460; Homo sapiens, NCI-H460, 48 h): 2 µM | TGI (NCI-H460; NCI-H460, Non-Small Cell Lung Cancer, five dose, 48 h, SRB): 3.85 µM | GI50 (MDA-MB231/ATCC; Homo sapiens, MDA-MB-231, 48 h): 1.82 µM | TGI (MDA-MB231/ATCC; MDA-MB231/ATCC, Breast cancer, five dose, 48 h, SRB): 3.50 µM | inhibition at 10 µM (RPMI-8226 cell line): 31.3 to 144% | GI50 (OVCAR-4; Homo sapiens, OVCAR-4, 48 h): 2 µM | TGI (OVCAR-4; OVCAR-4, Ovarian Cancer, five dose, 48 h, SRB): 4.62 µM | GI50 (KM12; Homo sapiens, KM12, 48 h): 1.77 µM | TGI (KM12; KM12, Colon Cancer, five dose, 48 h, SRB): 3.40 µM | TGI (HS 578T; HS 578T, Breast cancer, five dose, SRB): 7.76 µM | GI50 (HS 578T; Homo sapiens, Hs-578T): 2.65 µM | IC50 (K-562): 1.95 ± 0.18 µM | GI50 (OVCAR-8; Homo sapiens, OVCAR-8, 48 h): 2.32 µM | TGI (OVCAR-8; OVCAR-8, Ovarian Cancer, five dose, 48 h, SRB): 5.73 µM | GI50 (M14; Homo sapiens, M14, 48 h): 1.6 µM | TGI (M14; M14, Melanoma, five dose, 48 h, SRB): 3.30 µM | GI50 (LOX IMVI; Homo sapiens): 0.32 µM | TGI (LOX IMVI; Melanoma, five dose, SRB): 1.28 µM | TGI (HT29; HT29, Colon Cancer, five dose, 48 h, SRB): 3.62 µM | GI50 (HT29; Homo sapiens, HT-29, 48 h): 1.83 µM | GI50 (PC-3; Homo sapiens, PC-3, 48 h): 1.75 µM | TGI (PC-3; PC-3, Prostate Cancer, five dose, 48 h, SRB): 3.30 µM | GI50 (NCI-H522; Homo sapiens, NCI-H522, 48 h): 1.55 µM | TGI (NCI-H522; NCI-H522, Non-Small Cell Lung Cancer, five dose, 48 h, SRB): 3.21 µM | GI50 (NCI-H226; Homo sapiens, NCI-H226, 48 h): 2.67 µM | TGI (NCI-H226; NCI-H226, Non-Small Cell Lung Cancer, five dose, 48 h, SRB): 5.69 µM | GI50 (SF-268; Homo sapiens, SF-268, 48 h): 1.79 µM | TGI (SF-268; SF-268, CNS cancer, five dose, 48 h, SRB): 3.96 µM
